For 26 compounds, EC50 results are on record in ChEMBL document CHEMBL1142792, “Structure-activity relationship studies of salubrinal lead to its active biotinylated derivative” (Bioorg Med Chem Lett, 2005).

Molecules are shown by their SMILES. pEC50: −log10 of the molar value. Some results are limits rather than exact numbers.

Assay type in all cases: functional, cell-based; call rule not given here
The test system of assay [1] is PC-12. Kind of assay: Cytoprotective activity on rat tunicamycin treated rat pheochromocytoma cell line PC12 from apoptosis induced by Endoplasmic reticulum stress. Put shortly: (§1)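 PC12 cells exposed to tunicamycin (ER-stress inducer) together with graded compound doses for 37 h; viability read as cellular ATP content. Positive control: zVAD.fmk 100 µM. EC50 taken as concentration giving half-maximal rescue from cell death relative to the Tm-only control.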

In assay [2] the test system is PC-12. Description: Cytoprotective activity on rat tunicamycin treated rat pheochromocytoma cell line PC12 from apoptosis induced by Endoplasmic reticulum stress; TX=Toxic. A digest of the protocol: as §1
The subject of assay [3] is PC-12. Description: Cytoprotective activity on rat tunicamycin treated rat pheochromocytoma cell line PC12 from apoptosis induced by Endoplasmic reticulum stress; NA = Not active upto 100 uM. A digest of the protocol:
as §1

On to `O=C(/C=C/c1cccs1)NC(NC(=S)Nc1ccccn1)C(Cl)(Cl)Cl` (stereo unspecified), for which, in assay [1], the pEC50 (usually the EC50 on a negative log10 scale, so that one unit is a factor of ten) was 4.39. On to `O=C(/C=C/c1ccccc1)NNC(=S)Nc1ccccn1`, for which the EC50 entry in assay [2] is “Toxic”.

For `O=C(/C=C/c1cccnc1)NC(NC(=S)Nc1ccccn1)C(Cl)(Cl)Cl` (stereo unspecified), in assay [1], the pEC50 was 4.52.

Consider `O=C(/C=C/C1CCCCC1)NC(NC(=S)Nc1ccccn1)C(Cl)(Cl)Cl` (stereo unspecified), for which the negative-log EC50 (pEC50) in assay [1] was 4.54. The pEC50 values of the last two compounds are within 0.2 log units of each other. Still for that read-out and setting: to `Nc1ccc(/C=C/C(=O)NC(/N=C(\S)Nc2ccccn2)C(Cl)(Cl)Cl)cc1` (stereo unspecified) belongs 4.25. As to `O=C(/C=C/c1ccccc1)NCCNC(=S)Nc1ccccn1`, the EC50 entry in assay [2] was “Toxic”. Take `O=C(/C=C/c1ccc(F)cc1F)NC(/N=C(\S)Nc1ccccn1)C(Cl)(Cl)Cl` (stereo unspecified): the pEC50 in assay [1] was 4.14.

`O=C(/C=C/c1ccccc1)NC(NC(=S)Nc1ccccn1)C(Cl)(Cl)Cl` (stereo unspecified) had a pEC50 in assay [1] of 4.40. The same measure, in the same setting: then `O=C(/C=C/c1ccccc1)NC(NC(=S)Nc1cccc2cccnc12)C(Cl)(Cl)Cl` (stereo unspecified) [SALUBRINAL], with 4.82. For the compound `CCOC(=O)C(/N=C(\S)Nc1ccccn1)NC(=O)/C=C/c1ccccc1` (stereo unspecified), in assay [3], the EC50 entry is recorded as “Not Active”.

The compound `O=C(/C=C/c1ccccc1)NC(NC(=S)Nc1ccccn1)C(Br)(Br)Br` (stereo unspecified) gave a pEC50 in assay [1] of 4.29. As for `O=C(/C=C/c1ccccc1)NC1CSC(Nc2ccccn2)=N1` (stereo unspecified), in assay [3], the EC50 result is given as “Not Active”.

`O=C(/C=C/c1ccccc1Cl)NC(NC(=S)Nc1ccccn1)C(Cl)(Cl)Cl` (stereo unspecified) had a pEC50 in assay [1] of 4.40.

Consider `O=C(/C=C/c1ccccc1)NC(NC(=S)Nc1cnc2ccccc2c1)C(Cl)(Cl)Cl` (stereo unspecified), for which, in assay [3], the EC50 result is “Not Active”. Take `O=C(/C=C/c1ccc(Br)cc1)NC(NC(=S)Nc1ccccn1)C(Cl)(Cl)Cl` (stereo unspecified): the pEC50 in assay [1] is 4.30. As to `O=C(/C=C/c1ccc([N+](=O)[O-])cc1)NC(/N=C(\S)Nc1ccccn1)C(Cl)(Cl)Cl` (stereo unspecified), the pEC50 in assay [1] is 4.55.

In assay [1], `CCCC/N=C(\S)NC(NC(=O)/C=C/c1ccccc1)C(Cl)(Cl)Cl` (stereo unspecified) had a negative logarithm of the EC50 (pEC50) of 4.62. This pEC50 and that of the compound before are within 0.2 log units of each other.

Consider `O=C(/C=C/c1ccccc1)NC(CO)/N=C(\S)Nc1ccccn1` (stereo unspecified), for which the EC50 entry in assay [3] is “Not Active”. On to `O=C(/C=C/c1ccccc1)NC(/N=C(\S)Nc1ccccn1)C(F)(F)F` (stereo unspecified), for which the EC50 result in assay [2] is “Toxic”. In assay [1], `O=C(/C=C/c1ccccc1C(F)(F)F)NC(/N=C(\S)Nc1ccccn1)C(Cl)(Cl)Cl` (stereo unspecified) had a pEC50 of 4.42. The same measure, in the same setting: then `O=C(CCc1ccccc1)NC(NC(=S)Nc1ccccn1)C(Cl)(Cl)Cl` (stereo unspecified), with 4.48; and `O=C(/C=C/c1ccccc1)NC(NC(=S)NC(=O)c1ccccc1)C(Cl)(Cl)Cl` (stereo unspecified), with less than 4.00. Turning to `O=C(NC(NC(=S)Nc1ccccn1)C(Cl)(Cl)Cl)c1ccccc1` (stereo unspecified), the EC50 result in assay [3] was “Not Active”. On the same count and under the same terms, to `CC(C)=CC(=O)NC(/N=C(\S)Nc1ccccn1)C(Cl)(Cl)Cl` (stereo unspecified) belongs “Not Active”; to `CCCCOc1ccc(/C=C/C(=O)NC(/N=C(\S)Nc2ccccn2)C(Cl)(Cl)Cl)cc1` (stereo unspecified), “Not Active”. Consider `O=C(/C=C/c1ccccc1)NC(NC(=S)Nc1ccccn1)C(Cl)Cl` (stereo unspecified), for which the pEC50 in assay [1] was 4.12.
